Consider seven compounds from ChEMBL document CHEMBL1156653, “Bioactive asterric acid derivatives from the Antarctic ascomycete fungus Geomyces sp” (J Nat Prod, 2008).

≈ marks a conversion by molar mass, not a printed value.

Holding throughout (format): functional, organism-based
One assay deals with Escherichia coli. Description: Antimicrobial activity against Escherichia coli CGMCC 1.2340. In outline:
(§1)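 Bacteria grown on Mueller-Hinton agar, then in broth at 37 °C for 24 h. Final suspension was 10^6 cells/mL in MHB. Samples were 10 mg/mL DMSO stocks, serially diluted and tested in triplicate. Absorbance at 595 nm was read after incubation. IC50 came from plotting inhibition rate vs concentration. MIC was the lowest concentration completely inhibiting growth.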

In a further assay the test system is Staphylococcus aureus. The experiment in a line: Antimicrobial activity against Staphylococcus aureus ATCC 6538. The essentials: as §1
For a further assay, the system named is Aspergillus fumigatus. Description: Antifungal activity against Aspergillus fumigatus ATCC 10894. The essentials:
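A. fumigatus grown on potato dextrose agar, then in broth at 28 °C for 48 h. Final inoculum was 10^4 mycelial fragments/mL in PDB. Samples were 10 mg/mL DMSO stocks, serially diluted and tested in triplicate. A595 was read after incubation. IC50 came from the inhibition-rate vs concentration plot. MIC was the lowest concentration giving complete growth inhibition.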

Another assay concerns Streptococcus pneumoniae. The experiment in a line: Antimicrobial activity against Streptococcus pneumoniae CGMCC 1.1692. In outline: as §1

For `CCCCOC(=O)c1c(O)cc(C)cc1Oc1c(OC)cc(O)cc1C(=O)OC` [BUTYL ASTERRATE], the half-inhibitory concentration (IC50) with Escherichia coli, with Staphylococcus aureus, in the assay with Aspergillus fumigatus and with Streptococcus pneumoniae was more than 50 µM in each case.
Consider `CCOC(=O)c1c(O)cc(C)cc1Oc1c(OC)cc(O)cc1C(=O)OC` [ETHYL ASTERRATE], for which the IC50 with Escherichia coli, with Staphylococcus aureus, with Aspergillus fumigatus and in the assay on Streptococcus pneumoniae was more than 50 µM in each case.
Consider `OC(Cn1cncn1)(Cn1cncn1)c1ccc(F)cc1F` [FLUCONAZOLE], for which, in the assay with Aspergillus fumigatus, the IC50 was 7.35 µM and the minimum inhibitory concentration (MIC) was 163 µM (≈ 50 µg/mL).
In the case of `COC(=O)c1cc(OC(=O)c2c(O)cc(C)cc2Oc2c(OC)cc(O)cc2C(=O)OC)cc(OC)c1Oc1cc(C)cc(O)c1C(=O)OC` [GEOMYCIN A], the IC50 with Escherichia coli, in the assay with Staphylococcus aureus, in the assay on Aspergillus fumigatus and in the assay with Streptococcus pneumoniae was more than 50 µM in each case.
In the assay with Aspergillus fumigatus, `COC(=O)c1cc(OC(=O)c2c(O)cc(C)cc2Oc2c(OC)cc(O)cc2C(=O)OC)cc(OC)c1Oc1cc(C)cc(O)c1C(=O)O` [GEOMYCIN B] showed a 50% inhibitory concentration (IC50) of 0.86 µM and a minimum inhibitory concentration (MIC) of 29.5 µM (≈ 20 µg/mL).
For the compound `COC(=O)C1=CC(=O)C=C(OC)[C@]12Oc1cc(C)cc(OC(=O)c3c(O)cc(C)cc3Oc3c(OC)cc(O)cc3C(=O)OC)c1C2=O` [GEOMYCIN C], the IC50 was 12.9 µM with Escherichia coli, 17.3 µM with Staphylococcus aureus and 36.2 µM in the assay with Streptococcus pneumoniae. Besides, the MIC in the assay with Escherichia coli worked out at 30.3 µM (≈ 20 µg/mL); with Staphylococcus aureus it was 75.8 µM (≈ 50.1 µg/mL); against Streptococcus pneumoniae, 152 µM (≈ 100 µg/mL).
In the assay on Escherichia coli, `CN[C@@H]1[C@H](O[C@H]2[C@H](O[C@H]3[C@H](O)[C@@H](O)[C@H](N=C(N)N)[C@@H](O)[C@@H]3N=C(N)N)O[C@@H](C)[C@]2(O)C=O)O[C@@H](CO)[C@H](O)[C@H]1O` [STREPTOMYCIN] came in with an IC50 of 1.05 µM and an MIC of 11.2 µM (≈ 6.51 µg/mL).

By IC50 is commonly meant the concentration that inhibits the measured activity by half. A high value points to a need for much substance. One may read the MIC as the smallest concentration in the dilution series that meets the test's criterion for growth inhibition. Lower therefore signals a more susceptible organism.
